Data on twelve compounds can be found in ChEMBL document CHEMBL2407048, “Novel synthetic acridine derivatives as potent DNA-binding and apoptosis-inducing antitumor agents” (Bioorg Med Chem, 2013).

Molecules are shown by their SMILES. Active and inactive are the calls of the source. The rule behind the calls is not given here. Where only a bound is given, the exact number is not on record here.

Test [1] relates to K562. In words: Induction of apoptosis in human K562 cells assessed as late apoptotic cells at 1 uM after 48 hrs by annexin V-FITC/propidium iodide staining-based flow cytometric analysis (reference value: 1.22%). Type of test: functional.
In test [2] the test system is DNA. In words: Binding affinity to calf thymus DNA after 5 mins by UV-vis absorption spectroscopic analysis. Type of test: nucleic-acid assay. The settings on record: Bos taurus. The gist of the method:
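ct DNA (purity A260:A280 1.86; concentration per mole phosphate from ε260 6600 M⁻¹ cm⁻¹) titrated into 50 μM compound in 10 mM Tris, 10 mM NaCl, pH 7.0. DNA 0–10 μM. Incubated 5 min, UV-vis absorption recorded in a 1.0 cm quartz cell. Kb taken as the slope-to-intercept ratio of [DNA]/(εa−εf) plotted against [DNA].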

The target in test [3] is T1, DNA topoisomerase 1 (Homo sapiens) (UniProt P11387).
T1 sequence (whole entry): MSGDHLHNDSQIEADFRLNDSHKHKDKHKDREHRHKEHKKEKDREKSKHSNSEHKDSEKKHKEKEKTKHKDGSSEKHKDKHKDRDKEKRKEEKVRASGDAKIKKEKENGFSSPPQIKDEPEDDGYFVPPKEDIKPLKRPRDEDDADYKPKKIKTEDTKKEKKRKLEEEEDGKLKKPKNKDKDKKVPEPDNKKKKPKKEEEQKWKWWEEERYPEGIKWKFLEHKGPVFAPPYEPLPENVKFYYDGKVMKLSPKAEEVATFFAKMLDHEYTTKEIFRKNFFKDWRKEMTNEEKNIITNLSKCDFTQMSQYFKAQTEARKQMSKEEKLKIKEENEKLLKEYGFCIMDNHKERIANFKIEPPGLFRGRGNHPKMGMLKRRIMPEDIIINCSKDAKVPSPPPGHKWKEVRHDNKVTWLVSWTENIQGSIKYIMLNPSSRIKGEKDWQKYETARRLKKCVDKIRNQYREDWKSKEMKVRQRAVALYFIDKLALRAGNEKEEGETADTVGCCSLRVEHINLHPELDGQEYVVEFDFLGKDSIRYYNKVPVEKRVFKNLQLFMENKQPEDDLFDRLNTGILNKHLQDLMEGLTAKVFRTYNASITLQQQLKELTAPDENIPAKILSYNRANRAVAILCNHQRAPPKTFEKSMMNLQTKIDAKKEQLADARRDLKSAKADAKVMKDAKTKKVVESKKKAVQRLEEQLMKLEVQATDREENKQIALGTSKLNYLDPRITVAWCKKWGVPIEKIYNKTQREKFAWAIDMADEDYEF
In words: Inhibition of human recombinant DNA topoisomerase-1 assessed as relaxation of pBR322 DNA at 25 uM after 30 mins by agarose gel electrophoresis.

Test [4] relates to K562. The test is described as follows: Induction of apoptosis in human K562 cells assessed as caspase-3 cleavage at 2.5 uM after 48 hrs by Western blot analysis. Type of test: functional, cell-based. The method, boiled down: (§1)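 K562 cells in 6 cm dishes treated 48 h at several concentrations, then lysed on ice 0.5 h and spun at 20,000g. Protein measured by BCA, run on 15% SDS-PAGE and transferred to PVDF. Membrane blocked in 5% BSA/TBS with Na₃VO₄ and NaF, primary antibody 2 h at room temperature, chemiluminescent detection of cleaved caspase-3/7/9, BAX and BCL-XL.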

For test [5], the system named is DNA. The test is described as follows: Effect on calf thymus DNA conformation at 40 to 80 uM by CD spectra analysis. In kind it is nucleic-acid assay. The settings on record: Bos taurus. The method, boiled down: (§2)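 CD spectra of ct DNA (40 μM) with compound at 0, 40 or 80 μM, in 10 mM Tris/10 mM NaCl pH 7.0, at room temperature in a 0.1 cm quartz cell. Each spectrum is the average of three scans with the buffer scan subtracted.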

For test [6], the system named is K562. In words: Induction of apoptosis in human K562 cells assessed as early apoptotic cells at 0.5 uM after 48 hrs by annexin V-FITC/propidium iodide staining-based flow cytometric analysis (reference value: 2.1%). Type of test: functional. On the technique in general: Flow cytometry measures light scatter and fluorescence of single cells or particles in a stream.

The test system of test [7] is K562. In words: Induction of apoptosis in human K562 cells assessed as decrease in BCL-XL level at 2.5 uM after 48 hrs by Western blot analysis. In kind it is functional, cell-based. The method, boiled down: as §1
For orientation: A western blot detects proteins with antibodies after separation by electrophoresis.

Test [8] concerns K562. In words: Induction of apoptosis in human K562 cells assessed as late apoptotic cells at 0.5 uM after 48 hrs by annexin V-FITC/propidium iodide staining-based flow cytometric analysis (reference value: 1.22%). Type of test: functional.
Test [9] concerns K562. The test is described as follows: Induction of apoptosis in human K562 cells assessed as early apoptotic cells at 1 uM after 48 hrs by annexin V-FITC/propidium iodide staining-based flow cytometric analysis (reference value: 2.1%). Type of test: functional.
The subject of test [10] is K562. The test is described as follows: Induction of apoptosis in human K562 cells after 48 hrs by annexin V-FITC/propidium iodide staining-based flow cytometric analysis. In kind it is functional, cell-based.
Test [11] relates to K562. In words: Induction of apoptosis in human K562 cells assessed as caspase-7 cleavage at 2.5 uM after 48 hrs by Western blot analysis. Type of test: functional, cell-based. The gist of the method: as §1
Test [12] concerns K562. In words: Induction of apoptosis in human K562 cells assessed as increase in Bax level at 2.5 uM after 48 hrs by Western blot analysis. Type of test: functional, cell-based. The method, boiled down: as §1
In test [13] the test system is DNA. In words: Binding affinity to calf thymus DNA by fluorescence spectroscopic analysis. In kind it is nucleic-acid assay. The settings on record: Bos taurus. The gist of the method: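 Compound at 50 μM final in Tris–HCl buffer pH 7.0 (10 mM Tris, 10 mM NaCl), titrated with ct DNA at 0 to 6 μM final. Emission excited at 420 nm with a xenon arc lamp. Quenching constant Kq derived from a Stern–Volmer plot, F0/F = 1 + Kq[Q].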

Test [14] deals with K562. In words: Induction of apoptosis in human K562 cells assessed as early apoptotic cells at 2.5 uM after 48 hrs by annexin V-FITC/propidium iodide staining-based flow cytometric analysis (reference value: 2.1%). Type of test: functional.
The test system of test [15] is DNA. The test is described as follows: Binding affinity to calf thymus DNA at 40 to 80 uM by CD spectra analysis. In kind it is nucleic-acid assay. The settings on record: Bos taurus. The method, boiled down:
as §2

Test [16] deals with K562. In words: Induction of apoptosis in human K562 cells assessed as late apoptotic cells at 2.5 uM after 48 hrs by annexin V-FITC/propidium iodide staining-based flow cytometric analysis (reference value: 1.22%). In kind it is functional.
Another test relates to HepG2. The test is described as follows: Cytotoxicity against human HepG2 cells assessed as growth inhibition after 48 hrs by MTT assay. The settings on record: HepG2, 48 h. Type of test: functional, cell-based. The gist of the method:
(§3)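 K562 (RPMI-1640) or HepG-2 (DMEM) cells in 10% FBS with penicillin/streptomycin at 37 °C, 5% CO₂. Seeded at 1.5×10^5 cells/mL and treated 48 h at various concentrations. MTT (5 mg/mL) added for 4 h, formazan dissolved in DMSO, absorbance read at 490 nm. IC50 reported.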
(In general: Formazan colour is commonly taken as a measure of viable cells.)

Test [17] concerns K562. The test is described as follows: Induction of apoptosis in human K562 cells assessed as activation of caspase-9 after 48 hrs by Western blot analysis. In kind it is functional, cell-based. The method, boiled down:
as §1

The subject of test [18] is K562. The test is described as follows: Cytotoxicity against human K562 cells assessed as growth inhibition after 48 hrs by MTT assay. Type of test: functional, cell-based. Particulars: K562, 48 h. The gist of the method:
as §3

As usually defined, the IC50 is the midpoint of a concentration-inhibition curve. In the case of `COc1ccc2nc3ccccc3c(NCc3ccccc3)c2c1`, the Activity was 18.42% in the test with K562 [1]; 7.23% with K562 [6]; 2% in the test on K562 [8]; 37.09% in the test on K562 [9]; “Dose-dependent effect” with K562 [10]; 40.44% in the test with K562 [14]. The figures for the Activity in the test on K562 [16] and with K562 [17] were 32.71% and “Dose-dependent effect”, respectively. The Kb with DNA [2] was 1.42 ×10⁵ /M. In test [3], the inhibition result is “Active”. The outcome in the test with K562 [4], in the test on K562 [7], in the test on K562 [11], in the test with K562 [12] and in the test with DNA [15] was Active. Besides, in the test with DNA [5], the result was inactive. Further, in the test on DNA [13], the Kq came out at 3.5 ×10⁵ /M. The IC50 with HepG2 stood at 0.89 µM; in the test on K562 [18] it was 540 nM.

As for `COc1cc2c(c(OC)c1OC)-c1ccc(OC)c(=O)cc1[C@@H](NC(C)=O)CC2` [COLCHICINE], in the test with HepG2, the IC50 was 1.8 µM.

In the test on DNA [13], `O=C(Nc1c2ccccc2nc2ccccc12)c1ccccc1` came in with a Kq of less than 1 ×10⁴ /M. Moreover, the values for the IC50 in the test with HepG2 and with K562 [18] were greater than 50 µM and greater than 50000 nM, respectively.

`c1ccc(COc2c3ccccc3nc3ccccc23)cc1` had a Kq in the test on DNA [13] of less than 1 ×10⁴ /M. Moreover, the IC50 in the test on HepG2 was greater than 50 µM; in the test with K562 [18] it was greater than 50000 nM.

In the test on DNA [13], `Clc1ccc2c(NCc3ccccc3)c3ccccc3nc2c1` showed a Kq of 1.33 ×10⁴ /M. The IC50 with HepG2 came out at 11.6 µM; with K562 [18], 9240 nM.

Consider `COc1ccc2nc3cc(Cl)ccc3c(NCc3ccccc3)c2c1`, for which the Kq in the test on DNA [13] amounted to 1.97 ×10⁵ /M. The IC50 with HepG2 was determined as 1.4 µM; with K562 [18] it was 650 nM.

In the case of `COc1ccc2nc3cc(Cl)ccc3c(NCCCc3ccccc3)c2c1`, the Kq with DNA [13] was determined as 1.05 ×10⁵ /M. Further, the half-maximal inhibitory concentration (IC50) worked out at 3.26 µM in the test on HepG2 and 2200 nM with K562 [18].

`Cc1ccc(NC(=O)c2ccc(CN3CCN(C)CC3)cc2)cc1Nc1nccc(-c2cccnc2)n1` [IMATINIB]: the concentration for half-maximal inhibition (IC50) in the test on K562 [18] stood at 470 nM.

In the case of `COc1ccc2nc3cc(Cl)ccc3c(NCCc3ccccc3)c2c1`, the Kq with DNA [13] was found to be 1.19 ×10⁵ /M. Further, the half-inhibitory concentration (IC50) was 2.19 µM with HepG2 and 650 nM in the test with K562 [18].

Consider `Cc1cccc2c(NCc3ccccc3)c3ccccc3nc12`, for which the inhibition entry in test [3] is “Active”. The compound further gave a Kq in the test on DNA [13] of 6.22 ×10⁴ /M. Moreover, the half-maximal inhibitory concentration (IC50) turned out to be 3.64 µM with HepG2 and 4860 nM with K562 [18].

`c1ccc(CNc2c3ccccc3nc3ccccc23)cc1`: the inhibition result in [3] was “Active”. In the test on DNA [13], this compound displayed a Kq of 3.71 ×10⁴ /M. Moreover, the half-maximal inhibitory concentration (IC50) turned out to be 6.07 µM in the test with HepG2 and 5240 nM in the test with K562 [18].

As for `COc1cc(C)c2nc3cc(Cl)ccc3c(NCc3ccccc3)c2c1`, the Kq with DNA [13] is 1.11 ×10⁵ /M. Also, the IC50 came out at 6.05 µM in the test on HepG2 and 3090 nM in the test on K562 [18].
